Legend:
BT-549 = assay: Anticancer activity against human BT549 cells assessed as cell growth promotion at 10^-5 M after 48 hrs by SRB assay relative to control; assay type: functional
T47D = assay: Cytotoxicity against human T47D cells after 48 hrs by SRB assay; assay type: cell-based
Method in brief: (§1)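 NCI-60 five-dose screen. Cells grown in RPMI 1640 with 5% FBS and 2 mM L-glutamine and pre-incubated 24 h; a time-zero plate is TCA-fixed. Drug added at 0.01, 0.1, 1, 10 and 100 µM (DMSO stock) for 48 h at 37 °C, 5% CO2. Fixed with cold TCA (10% final for adherent, 16% for suspension cells), stained with 0.4% SRB, A515. GI50, TGI and LC50 taken from dose-response curves.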

LOX IMVI = assay: Anticancer activity against human LOXIMVI cells assessed as cell growth promotion at 10^-5 M after 48 hrs by SRB assay relative to control; assay type: functional
SF-295 [1] = assay: Cytotoxicity against human SF295 cells after 48 hrs by SRB assay; assay type: cell-based; settings: sf-295, 48 h
Method in brief: (§2)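 NCI-60 five-dose screen in RPMI 1640 with 5% FBS and 2 mM L-glutamine; 5000–40,000 cells/well, 24 h pre-incubation. DMSO stocks diluted to 0.01, 0.1, 1, 10 and 100 μM final; 48 h at 37 °C, 5% CO2. Fixed with TCA (10% final adherent, 16% suspension), stained with 0.4% SRB, A515. GI50, TGI and LC50 taken from time-zero, control and test absorbances.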

SF-268 = assay: Growth inhibition of human SF268 cells after 48 hrs by SRB assay; assay type: functional; settings: SF-268, 48 h
Method in brief: (§3)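 NCI 60-panel five-dose assay at 0.01, 0.1, 1, 10 and 100 μM. Cells in RPMI 1640 with 5% FBS and 2 mM L-glutamine, preincubated 24 h, with time-zero plates TCA-fixed. Drug exposure 48 h at 37 °C. Read by SRB staining at 515 nm. GI50 is the concentration where [(Ti−Tz)/(C−Tz)]×100 = 50, taken from log concentration versus % growth curves.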

SF-539 [2] = assay: Growth inhibition of human SF539 cells after 48 hrs by SRB assay; assay type: functional; settings: SF-539, 48 h
Method in brief: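 NCI-60 panel cells grown in RPMI 1640 with 5% FBS and 2 mM L-glutamine, then seeded at 5000–40,000 cells/well by doubling time and preincubated for 24 h. Compound in DMSO was tested either at 10^-5 M alone or at 0.01–100 μM in five doses, for 48 h at 37 °C. Cells were fixed with cold TCA (10% final), stained with SRB, and read at 515 nm. GI50 was taken from % growth relative to time-zero and control wells.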

ACHN = assay: Anticancer activity against human ACHN cells assessed as cell growth promotion at 10^-5 M after 48 hrs by SRB assay relative to control; assay type: functional
OVCAR-4 = assay: Anticancer activity against human OVCAR4 cells assessed as cell growth promotion at 10^-5 M after 48 hrs by SRB assay relative to control; assay type: functional
MCF7 = assay: Anticancer activity against human MCF7 cells assessed as cell growth promotion at 10^-5 M after 48 hrs by SRB assay relative to control; assay type: functional
HCC 2998 = assay: Anticancer activity against human HCC2998 cells assessed as cell growth promotion at 10^-5 M after 48 hrs by SRB assay relative to control; assay type: functional
COLO 205 = assay: Anticancer activity against human COLO205 cells assessed as cell growth promotion at 10^-5 M after 48 hrs by SRB assay relative to control; assay type: functional
NCI-H23 = assay: Growth inhibition of human NCI-H23 cells after 48 hrs by SRB assay; assay type: functional; settings: NCI-H23, 48 h; method in brief: as §3
NCI-H226 = assay: Anticancer activity against human NCI-H226 cells assessed as cell growth promotion at 10^-5 M after 48 hrs by SRB assay relative to control; assay type: functional
TK-10 = assay: Anticancer activity against human TK10 cells assessed as cell growth promotion at 10^-5 M after 48 hrs by SRB assay relative to control; assay type: functional
HL-60(TB) = assay: Growth inhibition of human HL-60(TB) cells after 48 hrs by SRB assay; assay type: functional; settings: HL-60, 48 h
NCI-H522 = assay: Anticancer activity against human NCI-H522 cells assessed as cell growth promotion at 10^-5 M after 48 hrs by SRB assay relative to control; assay type: functional
SF-295 [3] = assay: Anticancer activity against human SF295 cells assessed as cell growth promotion at 10^-5 M after 48 hrs by SRB assay relative to control; assay type: functional
SK-MEL-2 = assay: Anticancer activity against human SK-MEL-2 cells assessed as cell growth promotion at 10^-5 M after 48 hrs by SRB assay relative to control; assay type: functional
OVCAR-8 [4] = assay: Cytotoxicity against human OVCAR8 cells after 48 hrs by SRB assay; assay type: cell-based; settings: ovcar-8, 48 h; method in brief: as §2
MDA-MB-468 = assay: Anticancer activity against human MDA-MB-468 cells assessed as cell growth promotion at 10^-5 M after 48 hrs by SRB assay relative to control; assay type: functional
DU-145 = assay: Anticancer activity against human DU145 cells assessed as cell growth promotion at 10^-5 M after 48 hrs by SRB assay relative to control; assay type: functional
IGROV-1 = assay: Anticancer activity against human IGROV1 cells assessed as cell growth promotion at 10^-5 M after 48 hrs by SRB assay relative to control; assay type: functional
SK-MEL-28 = assay: Anticancer activity against human SK-MEL-28 cells assessed as cell growth promotion at 10^-5 M after 48 hrs by SRB assay relative to control; assay type: functional
OVCAR-8 [5] = assay: Anticancer activity against human OVCAR8 cells assessed as cell growth promotion at 10^-5 M after 48 hrs by SRB assay relative to control; assay type: functional
PC-3 = assay: Anticancer activity against human PC3 cells assessed as cell growth promotion at 10^-5 M after 48 hrs by SRB assay relative to control; assay type: functional
A549 = assay: Anticancer activity against human A549 cells assessed as cell growth promotion at 10^-5 M after 48 hrs by SRB assay relative to control; assay type: functional
HOP-62 = assay: Growth inhibition of human HOP62 cells after 48 hrs by SRB assay; assay type: functional; settings: HOP-62, 48 h; method in brief: as §3
Malme-3M = assay: Growth inhibition of human MALME-3M cells after 48 hrs by SRB assay; assay type: functional; method in brief: as §3
SF-539 [6] = assay: Anticancer activity against human SF539 cells assessed as cell growth promotion at 10^-5 M after 48 hrs by SRB assay relative to control; assay type: functional
SR = assay: Cytotoxicity against human SR cells after 48 hrs by SRB assay; assay type: cell-based; method in brief: as §1
SNB-75 = assay: Anticancer activity against human SNB75 cells assessed as cell growth promotion at 10^-5 M after 48 hrs by SRB assay relative to control; assay type: functional

**Q.** Which results are given for O=c1c2ccccc2nc(-c2ccco2)n1/N=C/c1ccccc1Cl?
**A.** Activity (BT-549): 13.63%; LC50 (T47D): > 100 µM; Activity (LOX IMVI): 34.24%; LC50 (SF-295 [1]): > 100 µM; GI50 (SF-268): 6.84 µM; TGI (SF-268): > 100 µM; GI50 (SF-539 [2]): 3.28 µM; TGI (SF-539 [2]): 21.2 µM; Activity (ACHN): 23.89%; Activity (OVCAR-4): 4.38%; Activity (MCF7): 63.86%; Activity (HCC 2998): 34.89%; Activity (COLO 205): 32.76%; GI50 (NCI-H23): 7.87 µM; TGI (NCI-H23): > 100 µM; Activity (NCI-H226): 53.52%; Activity (TK-10): 73.98%; GI50 (HL-60(TB)): 23.8 µM; TGI (HL-60(TB)): > 100 µM; Activity (NCI-H522): 10.38%; Activity (SF-295 [3]): 52.12%; Activity (SK-MEL-2): 67.89%; LC50 (OVCAR-8 [4]): > 100 µM; Activity (MDA-MB-468): 78.92%; Activity (DU-145): 56.23%; Activity (IGROV-1): 71.23%; Activity (SK-MEL-28): 38.98%; Activity (OVCAR-8 [5]): 26.87%; Activity (PC-3): 78.23%; Activity (A549): 38.12%; GI50 (HOP-62): 3.56 µM; TGI (HOP-62): 13.7 µM; GI50 (Malme-3M): 7.23 µM; TGI (Malme-3M): > 100 µM; Activity (SF-539 [6]): 24.89%; LC50 (SR): > 100 µM; Activity (SNB-75): 32.38%

Source: ChEMBL document CHEMBL1781959, “Synthesis and in vitro antitumor activity of substituted quinazoline and quinoxaline derivatives: search for anticancer agent” (Eur J Med Chem, 2011)
